Activity calls are given as the source filed them. The calls are words filed in the database; no cut-off is given here.
Legend:
[1] = Solubility at pH 6.5; assay type: physicochemical; conditions: buffer
[2] = target: T1, CDC7/DBF4 (Cell division cycle 7-related protein kinase/Activator of S phase kinase) (Homo sapiens, UniProt O00311); assay: Inhibition of human recombinant Cdc7/Dbf4 by IMAP assay; assay type: protein-complex assay
[3] = Permeability in human Caco-2 cells; assay type: ADME, cell-based; conditions: read-out: permeability
[4] = target: T1, CDC7/DBF4 (Cell division cycle 7-related protein kinase/Activator of S phase kinase); assay: Inhibition of human recombinant Cdc7/Dbf4 by HTRF assay
[5] = target: Cyclin-dependent kinase 1/cyclin B1 (Homo sapiens, UniProt P06493); assay: Inhibition of human CDK1/Cyclin B by IMAP assay; assay type: protein-complex assay
[6] = target: RAC-alpha serine/threonine-protein kinase (Homo sapiens, UniProt P31749); assay: Inhibition of human AKT by IMAP assay
RKO = assay: Cytotoxicity against human RKO cells MTT assay; assay type: functional, cell-based
Method in brief: (§1)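 MTT viability assay on human colon cancer cell lines exposed in vitro across a compound concentration range. IC50 was taken from the dose-response.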

Ephrin type-B receptor 3 = target: T2, Ephrin type-B receptor 3 (Homo sapiens, UniProt P54753); assay: Inhibition of human EphB3 by IMAP assay
T2 sequence (P54753 whole entry): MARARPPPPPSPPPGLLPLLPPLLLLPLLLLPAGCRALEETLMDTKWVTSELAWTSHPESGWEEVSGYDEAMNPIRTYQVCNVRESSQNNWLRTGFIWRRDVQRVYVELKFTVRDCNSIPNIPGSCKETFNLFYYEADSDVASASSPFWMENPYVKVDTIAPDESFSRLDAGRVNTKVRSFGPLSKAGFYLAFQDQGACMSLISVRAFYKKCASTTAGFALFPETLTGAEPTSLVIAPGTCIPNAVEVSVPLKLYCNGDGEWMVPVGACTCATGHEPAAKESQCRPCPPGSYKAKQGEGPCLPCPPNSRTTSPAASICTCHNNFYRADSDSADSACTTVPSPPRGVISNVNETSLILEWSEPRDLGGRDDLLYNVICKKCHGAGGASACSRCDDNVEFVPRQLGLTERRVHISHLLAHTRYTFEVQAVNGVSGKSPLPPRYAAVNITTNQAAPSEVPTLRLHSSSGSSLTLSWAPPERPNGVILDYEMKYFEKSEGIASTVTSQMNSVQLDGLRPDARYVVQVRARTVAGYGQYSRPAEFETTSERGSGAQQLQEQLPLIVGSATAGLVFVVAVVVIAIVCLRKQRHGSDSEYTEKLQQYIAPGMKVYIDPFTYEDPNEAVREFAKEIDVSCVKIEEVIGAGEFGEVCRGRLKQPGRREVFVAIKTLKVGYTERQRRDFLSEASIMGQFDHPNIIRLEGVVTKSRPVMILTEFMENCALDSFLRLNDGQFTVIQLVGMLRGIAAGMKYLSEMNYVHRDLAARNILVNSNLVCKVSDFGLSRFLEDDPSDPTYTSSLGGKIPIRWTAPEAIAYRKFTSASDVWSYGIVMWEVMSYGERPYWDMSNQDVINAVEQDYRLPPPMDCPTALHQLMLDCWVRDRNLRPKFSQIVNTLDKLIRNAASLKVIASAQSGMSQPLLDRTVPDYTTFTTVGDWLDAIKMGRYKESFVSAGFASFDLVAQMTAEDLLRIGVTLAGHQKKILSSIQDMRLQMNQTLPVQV

[7] = target: Protein kinase C delta type (Homo sapiens, UniProt Q05655); assay: Inhibition of human PKCdelta by IMAP assay
[8] = Inhibition of human CDK4/Cyclin D by IMAP assay
[9] = target: Tyrosine-protein kinase Fyn (Homo sapiens, UniProt P06241); assay: Inhibition of human Fyn by IMAP assay
[10] = target: Cyclin-dependent kinase 2 (Homo sapiens, UniProt P24941); assay: Inhibition of human CDK2/Cyclin E by IMAP assay
[11] = target: CDC7/DBF4 (Cell division cycle 7-related protein kinase/Activator of S phase kinase) (Homo sapiens) (UniProt Q9UBU7+O00311); assay: Inhibition of Cdc7/Dbf4-mediated MCM2 phosphorylation in human HCT116 cells assessed as decrease in faster migration of protein at 20 uM after 18 hrs by Western blot analysis; assay type: cell-based; conditions: HCT-116
Method in brief: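 HCT116 cells were arrested with 100 nM nocodazole for 16 h and mitotic cells were collected by shake-off and washed. The resulting G1 cells were incubated with 20 µM compound or DMSO for 18 h. MCM2 and phospho-MCM2 were read by Western blot.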

HCT-116 = assay: Cytotoxicity against human HCT116 cells MTT assay; assay type: functional, cell-based; method in brief: as §1
[12] = Inhibition of human PKA by IMAP assay
[13] = target: Protein kinase C alpha type (Homo sapiens, UniProt P17252); assay: Inhibition of human PKCalpha by IMAP assay
[14] = target: Mitogen-activated protein kinase 1 (Homo sapiens, UniProt P28482); assay: Inhibition of human ERK2 by IMAP assay
[15] = target: T3, Serine/threonine-protein kinase Sgk1 (Homo sapiens, UniProt O00141); assay: Inhibition of human SGK by IMAP assay
T3 sequence (O00141 whole entry): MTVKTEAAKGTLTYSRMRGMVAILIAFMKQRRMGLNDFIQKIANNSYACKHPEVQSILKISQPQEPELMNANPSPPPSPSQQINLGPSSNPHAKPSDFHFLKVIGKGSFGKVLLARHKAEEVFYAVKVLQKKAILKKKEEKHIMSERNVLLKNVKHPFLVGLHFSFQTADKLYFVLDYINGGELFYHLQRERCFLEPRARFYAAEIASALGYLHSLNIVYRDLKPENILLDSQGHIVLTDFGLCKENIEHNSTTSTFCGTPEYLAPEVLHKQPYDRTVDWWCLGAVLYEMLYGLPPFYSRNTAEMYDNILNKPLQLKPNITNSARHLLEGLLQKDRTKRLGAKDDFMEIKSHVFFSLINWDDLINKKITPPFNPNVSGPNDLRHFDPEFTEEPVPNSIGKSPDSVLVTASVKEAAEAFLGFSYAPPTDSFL

SW480 = assay: Cytotoxicity against human SW480 cells MTT assay; assay type: functional, cell-based; method in brief: as §1

T1 sequence (Q9UBU7 whole entry): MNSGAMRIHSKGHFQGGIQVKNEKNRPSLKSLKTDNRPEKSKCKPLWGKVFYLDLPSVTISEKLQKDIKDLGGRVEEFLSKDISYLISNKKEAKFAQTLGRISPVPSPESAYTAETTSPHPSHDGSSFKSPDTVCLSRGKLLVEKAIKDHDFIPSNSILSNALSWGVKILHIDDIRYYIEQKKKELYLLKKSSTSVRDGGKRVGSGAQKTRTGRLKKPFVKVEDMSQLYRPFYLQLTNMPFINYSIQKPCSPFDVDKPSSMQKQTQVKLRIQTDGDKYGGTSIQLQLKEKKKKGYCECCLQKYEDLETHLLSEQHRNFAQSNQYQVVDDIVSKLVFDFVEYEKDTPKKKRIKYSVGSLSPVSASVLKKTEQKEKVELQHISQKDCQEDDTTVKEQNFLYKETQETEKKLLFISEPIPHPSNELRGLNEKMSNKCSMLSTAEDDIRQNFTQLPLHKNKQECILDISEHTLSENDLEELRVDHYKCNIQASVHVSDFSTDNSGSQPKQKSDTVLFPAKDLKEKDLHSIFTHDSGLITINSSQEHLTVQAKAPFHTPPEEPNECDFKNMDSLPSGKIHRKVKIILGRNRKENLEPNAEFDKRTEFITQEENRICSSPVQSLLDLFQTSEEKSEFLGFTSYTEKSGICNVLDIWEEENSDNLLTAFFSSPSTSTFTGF
T1 sequence (O00311 whole entry): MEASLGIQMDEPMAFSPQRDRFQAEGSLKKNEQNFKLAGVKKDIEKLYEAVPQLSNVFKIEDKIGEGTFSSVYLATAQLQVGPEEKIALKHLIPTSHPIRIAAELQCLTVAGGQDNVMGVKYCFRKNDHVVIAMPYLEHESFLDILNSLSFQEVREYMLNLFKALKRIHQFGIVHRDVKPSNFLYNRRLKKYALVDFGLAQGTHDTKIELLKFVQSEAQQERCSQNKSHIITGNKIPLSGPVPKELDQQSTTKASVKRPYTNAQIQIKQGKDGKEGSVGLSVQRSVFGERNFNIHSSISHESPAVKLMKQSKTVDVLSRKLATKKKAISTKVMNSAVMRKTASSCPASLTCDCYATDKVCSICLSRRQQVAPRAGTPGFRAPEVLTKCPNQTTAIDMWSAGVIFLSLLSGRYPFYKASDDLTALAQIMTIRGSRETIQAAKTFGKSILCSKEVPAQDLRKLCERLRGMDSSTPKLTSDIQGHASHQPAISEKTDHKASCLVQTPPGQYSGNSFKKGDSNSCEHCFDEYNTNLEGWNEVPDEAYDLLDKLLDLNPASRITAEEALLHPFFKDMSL
Chain of Cyclin-dependent kinase 1/cyclin B1 (P06493 whole entry): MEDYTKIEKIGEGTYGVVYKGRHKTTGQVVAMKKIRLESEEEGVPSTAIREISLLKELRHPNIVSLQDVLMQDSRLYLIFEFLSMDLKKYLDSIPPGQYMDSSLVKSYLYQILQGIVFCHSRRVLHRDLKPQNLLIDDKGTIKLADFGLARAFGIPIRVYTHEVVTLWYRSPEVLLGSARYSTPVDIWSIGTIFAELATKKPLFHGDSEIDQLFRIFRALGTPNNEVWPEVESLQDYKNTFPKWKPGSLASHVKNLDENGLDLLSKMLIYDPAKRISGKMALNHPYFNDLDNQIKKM
Chain of Cyclin-dependent kinase 1/cyclin B1 (P14635 whole entry, further chain): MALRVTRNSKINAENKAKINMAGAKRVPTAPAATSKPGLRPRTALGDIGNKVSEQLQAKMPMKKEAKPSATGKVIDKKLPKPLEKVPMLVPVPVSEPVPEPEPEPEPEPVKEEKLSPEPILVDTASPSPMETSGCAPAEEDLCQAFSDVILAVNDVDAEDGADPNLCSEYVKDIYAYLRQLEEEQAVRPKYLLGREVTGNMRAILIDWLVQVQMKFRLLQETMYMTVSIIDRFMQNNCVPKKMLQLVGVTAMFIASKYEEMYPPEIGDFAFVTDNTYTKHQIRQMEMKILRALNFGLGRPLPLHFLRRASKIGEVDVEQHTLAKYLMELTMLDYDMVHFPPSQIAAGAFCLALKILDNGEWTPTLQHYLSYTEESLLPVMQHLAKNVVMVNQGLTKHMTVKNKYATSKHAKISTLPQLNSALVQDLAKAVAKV
Chain of Protein kinase C delta type (Q05655 whole entry): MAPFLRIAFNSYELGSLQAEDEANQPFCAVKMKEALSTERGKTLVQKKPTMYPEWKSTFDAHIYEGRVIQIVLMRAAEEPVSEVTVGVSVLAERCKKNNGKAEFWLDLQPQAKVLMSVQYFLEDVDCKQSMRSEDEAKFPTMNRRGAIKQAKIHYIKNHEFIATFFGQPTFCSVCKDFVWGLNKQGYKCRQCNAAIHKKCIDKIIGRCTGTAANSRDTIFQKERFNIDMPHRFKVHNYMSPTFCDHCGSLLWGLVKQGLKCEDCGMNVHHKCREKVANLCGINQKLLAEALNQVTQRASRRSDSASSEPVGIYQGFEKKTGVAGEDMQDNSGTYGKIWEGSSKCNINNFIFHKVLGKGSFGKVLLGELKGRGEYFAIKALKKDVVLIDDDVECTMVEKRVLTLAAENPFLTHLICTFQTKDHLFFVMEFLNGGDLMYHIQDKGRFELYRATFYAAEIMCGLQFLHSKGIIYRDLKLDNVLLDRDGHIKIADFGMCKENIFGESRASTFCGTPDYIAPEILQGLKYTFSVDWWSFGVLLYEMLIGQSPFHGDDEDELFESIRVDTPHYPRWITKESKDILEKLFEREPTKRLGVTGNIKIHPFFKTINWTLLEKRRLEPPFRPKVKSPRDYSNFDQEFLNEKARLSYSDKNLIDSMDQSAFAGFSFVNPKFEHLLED
Chain of Tyrosine-protein kinase Fyn (P06241 whole entry): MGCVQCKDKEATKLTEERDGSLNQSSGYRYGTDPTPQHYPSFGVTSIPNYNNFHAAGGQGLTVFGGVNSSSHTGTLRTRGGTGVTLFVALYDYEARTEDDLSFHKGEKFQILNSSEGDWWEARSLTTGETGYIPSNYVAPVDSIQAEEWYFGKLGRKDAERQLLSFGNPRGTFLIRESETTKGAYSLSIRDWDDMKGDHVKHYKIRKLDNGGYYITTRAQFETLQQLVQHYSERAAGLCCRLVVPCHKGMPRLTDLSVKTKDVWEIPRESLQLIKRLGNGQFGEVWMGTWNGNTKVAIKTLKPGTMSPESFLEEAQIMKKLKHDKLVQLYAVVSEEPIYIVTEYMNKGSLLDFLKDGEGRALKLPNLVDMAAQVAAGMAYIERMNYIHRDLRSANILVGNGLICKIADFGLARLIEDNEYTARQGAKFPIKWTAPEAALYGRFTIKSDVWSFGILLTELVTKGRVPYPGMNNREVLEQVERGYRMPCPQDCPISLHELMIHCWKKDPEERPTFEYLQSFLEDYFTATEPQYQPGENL
Chain of Mitogen-activated protein kinase 1 (P28482 whole entry): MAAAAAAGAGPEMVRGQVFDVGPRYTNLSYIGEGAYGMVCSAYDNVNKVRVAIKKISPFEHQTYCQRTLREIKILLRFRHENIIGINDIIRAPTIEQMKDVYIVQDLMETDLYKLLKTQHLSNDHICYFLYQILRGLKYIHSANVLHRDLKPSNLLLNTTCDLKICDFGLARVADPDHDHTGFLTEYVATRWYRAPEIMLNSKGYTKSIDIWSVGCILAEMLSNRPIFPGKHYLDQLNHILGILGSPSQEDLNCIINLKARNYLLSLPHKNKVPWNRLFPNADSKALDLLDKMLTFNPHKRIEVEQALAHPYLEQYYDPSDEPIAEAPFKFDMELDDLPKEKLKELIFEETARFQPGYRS
Chain of CDC7/DBF4 (Cell division cycle 7-related protein kinase/Activator of S phase kinase) (Homo sapiens) (O00311 whole entry, looked up): as the sequence (O00311 whole entry) above
Chain of CDC7/DBF4 (Cell division cycle 7-related protein kinase/Activator of S phase kinase) (Homo sapiens) (Q9UBU7 whole entry, looked up): as the sequence (Q9UBU7 whole entry) above
Chain of RAC-alpha serine/threonine-protein kinase (P31749 whole entry): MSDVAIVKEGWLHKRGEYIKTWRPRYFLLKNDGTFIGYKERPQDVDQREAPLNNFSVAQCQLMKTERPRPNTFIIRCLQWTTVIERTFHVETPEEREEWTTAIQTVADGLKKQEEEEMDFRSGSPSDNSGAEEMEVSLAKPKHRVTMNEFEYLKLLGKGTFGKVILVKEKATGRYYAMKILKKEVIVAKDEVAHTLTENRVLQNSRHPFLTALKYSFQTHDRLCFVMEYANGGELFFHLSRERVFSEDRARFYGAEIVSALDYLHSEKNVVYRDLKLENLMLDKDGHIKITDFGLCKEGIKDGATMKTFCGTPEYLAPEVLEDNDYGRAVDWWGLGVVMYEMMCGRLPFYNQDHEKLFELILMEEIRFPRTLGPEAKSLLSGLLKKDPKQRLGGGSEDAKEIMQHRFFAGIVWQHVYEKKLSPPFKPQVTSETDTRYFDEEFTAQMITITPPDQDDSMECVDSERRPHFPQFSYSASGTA

SMILES | solubility [1] | Ki [2] | Papp [3] | IC50 [4] | further results
Cc1c2c(nc3sc4c(N)ncnc4c13)CCCC2 | < 30 µg/mL | 2 nM | > 20 ×10⁻⁶ cm/s | 20 nM | –
Cc1cc(C)c2c(n1)sc1c(N)ncnc12 | < 30 µg/mL | – | > 20 ×10⁻⁶ cm/s | – | –
Nc1ncnc2c1sc1nc(C3CC3)cc(C(F)(F)F)c12 | < 30 µg/mL | 400 nM | > 20 ×10⁻⁶ cm/s | 4000 nM | –
Nc1ncnc2c1sc1ncccc12 | < 30 µg/mL | 1200 nM | > 20 ×10⁻⁶ cm/s | 12000 nM | –
CNc1ncnc2c1sc1nc(C)cc(C)c12 | < 30 µg/mL | > 3000 nM | > 20 ×10⁻⁶ cm/s | > 30000 nM | –
Cc1nc2sc3c(N)ncnc3c2c2c1CCC2 | < 30 µg/mL | 3 nM | > 20 ×10⁻⁶ cm/s | 30 nM | –
Cc1nc2sc3c(N)ncnc3c2c(C)c1C | < 30 µg/mL | 4 nM | > 20 ×10⁻⁶ cm/s | 40 nM | –
C=CCc1c(C)nc2sc3c(N)ncnc3c2c1C | < 30 µg/mL | 2 nM | > 20 ×10⁻⁶ cm/s | 20 nM | Ki [5]: > 5000 nM; Ki [6]: > 5000 nM; IC50 (RKO): 6600 nM; Ki (Ephrin type-B receptor 3): > 5000 nM; Ki [7]: > 5000 nM; Ki [8]: > 5000 nM; Ki [9]: > 5000 nM; Ki [10]: > 5000 nM; Activity [11]: Active; IC50 (HCT-116): 8300 nM; Ki [12]: 1100 nM; Ki [13]: > 5000 nM; Ki [14]: > 5000 nM; Ki [15]: > 5000 nM; IC50 (SW480): 9600 nM
CCOC(=O)c1cc2c(nc1C)sc1c(N)ncnc12 | < 30 µg/mL | 1000 nM | > 20 ×10⁻⁶ cm/s | 10000 nM | –
Nc1ncnc2c1sc1ncc(-c3ccccc3)cc12 | < 30 µg/mL | 900 nM | > 20 ×10⁻⁶ cm/s | 9000 nM | –
Cc1nc2sc3c(N)ncnc3c2c(C)c1Cc1ccccc1 | < 30 µg/mL | 200 nM | > 20 ×10⁻⁶ cm/s | 2000 nM | –
Cc1nc2sc3c(N)ncnc3c2c2c1CCCC2 | < 30 µg/mL | 0.5 nM | > 20 ×10⁻⁶ cm/s | 5 nM | –
Cc1c2c(nc3sc4c(N)ncnc4c13)CCC2 | < 30 µg/mL | 5 nM | > 20 ×10⁻⁶ cm/s | 50 nM | –
CCc1c(C)nc2sc3c(N)ncnc3c2c1C | < 30 µg/mL | 1 nM | > 20 ×10⁻⁶ cm/s | 10 nM | –
Cc1cc(C)c2c(n1)sc1c(Nc3ccccc3)ncnc12 | < 30 µg/mL | > 3000 nM | > 20 ×10⁻⁶ cm/s | > 30000 nM | –
Cc1cc(C)c2c(n1)sc1c(N(C)C)ncnc12 | < 30 µg/mL | > 3000 nM | > 20 ×10⁻⁶ cm/s | > 30000 nM | –

Reference: ChEMBL document CHEMBL1154537, “Synthesis and evaluation of pyrido-thieno-pyrimidines as potent and selective Cdc7 kinase inhibitors” (Bioorg Med Chem Lett, 2009)
